Measurements taken from ChEMBL document CHEMBL2396594, “Designing allosteric regulators of thrombin. Exosite 2 features multiple subsites that can be targeted by sulfated small molecules for inducing inhibition” (J Med Chem, 2013).
Calls of active or inactive are those of the source. No cut-off for these calls is given here. Where a SMILES comes first, the peptide text is derived from it. [ ]: non-standard residue; d: D form. pY = N[C@@H](Cc1ccc(OP(=O)(O)O)cc1)C(=O)O

Tests used:
[1] = (§1) Inhibition of human plasma alpha-thrombin assessed as spectrozyme TH hydrolysis preincubated for 10 mins by spectrophotometric analysis; type: cell-free
Method in brief: (§2)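 Human plasma α-thrombin (5 nM final) with inhibitor (1−900 μM final) in 20 mM Tris-HCl pH 7.4, 100 mM NaCl, 2.5 mM CaCl2, 0.1% PEG8000, PEG20000-coated cuvettes, 10 min. Spectrozyme TH then added (30 μM final). Initial rate from A405 increase. Residual activity fitted by logistic equation with floating Hill slope, Y0, YM to give IC50.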

Homo sapiens [2] = species on record: Homo sapiens; assay: Inhibition of human plasma alpha-thrombin assessed as spectrozyme TH hydrolysis at 1 to 900 uM preincubated for 10 mins by spectrophotometric analysis relative to control; type: cell-free; method in brief: as §2
[3] = target: Coagulation factor X (Homo sapiens) (UniProt P00742); assay: Inhibition of human factor 10a at 365 uM
Homo sapiens [4] = species on record: Homo sapiens; assay: as §1; type: cell-free; method in brief: as §2
Homo sapiens [5] = species on record: Homo sapiens; assay: Binding affinity to human plasma alpha-thrombin exosite-2 using spectrozyme TH as substrate after overnight incubation at 25 degC by spectrophotometric analysis; type: cell-free
Prothrombin = Prothrombin (Homo sapiens, UniProt P00734); assay: Binding affinity to thrombin exosite-2 (unknown origin)

Sequence of Coagulation factor X (Homo sapiens) (P00742 41-179 limits assumed): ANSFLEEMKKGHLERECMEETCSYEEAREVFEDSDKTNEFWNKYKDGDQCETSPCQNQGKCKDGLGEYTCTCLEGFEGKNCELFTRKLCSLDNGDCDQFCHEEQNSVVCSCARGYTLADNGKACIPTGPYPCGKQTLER
Sequence of Coagulation factor X (Homo sapiens) (P00742 235-488 limits assumed): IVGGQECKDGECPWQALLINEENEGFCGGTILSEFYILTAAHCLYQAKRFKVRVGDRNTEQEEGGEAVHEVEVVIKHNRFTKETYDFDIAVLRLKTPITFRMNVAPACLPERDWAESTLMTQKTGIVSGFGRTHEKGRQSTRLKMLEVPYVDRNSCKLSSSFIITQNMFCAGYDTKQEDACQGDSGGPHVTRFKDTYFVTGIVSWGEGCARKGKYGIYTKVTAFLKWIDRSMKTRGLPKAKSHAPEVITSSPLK

Row | IC50 ([1]; read-out: IC50) [µM] | IC50 ([1]; read-out: pIC50 (converted)) [µM] | Efficacy (Homo sapiens [2]) [%] | inhibition [3] | inhibition (Homo sapiens [4]) | K (Homo sapiens [5]) [µM] | K (Prothrombin) [µM] | Compound
1 | 2 | 2.04 | 39 | inactive | – | – | – | CCOC(=O)c1c(C)oc2cc(OC)c(OCc3oc4cc(OC)c(OCc5oc6cc(OC)c(OS(=O)(=O)O)cc6c5C(=O)OC)cc4c3C(=O)OCC)cc12
2 | 158 | 158 | – | – | – | – | – | CCOC(=O)c1c(C)oc2cc(OC)c(OCc3oc4cc(OC)c(OCc5oc6cc(OC)c(OCc7oc8cc(OC)c(OS(=O)(=O)O)cc8c7C(=O)OCC)cc6c5C(=O)OCC)cc4c3C(=O)OCC)cc12
3 | 31 | 30.9 | 53 | – | – | – | – | C=CCOC(=O)c1c(C)oc2cc(OC)c(OCc3oc4cc(OC)c(OCc5oc6cc(OC)c(OS(=O)(=O)O)cc6c5C(=O)OCC)cc4c3C(=O)OCC)cc12
4 | – | – | – | – | Active | – | – | N=C(N)NCCC[C@H](NC(=O)[C@@H]1CCCN1C(=O)[C@H](N)Cc1ccccc1)C(=O)CCl
5 | 99 | 100 | 26 | inactive | – | – | – | CCOC(=O)c1c(C)oc2cc(OC)c(OCc3oc4cc(OC)c(OCc5oc6cc(OC(C)C)c(OS(=O)(=O)O)cc6c5C(=O)OCC)cc4c3C(=O)OCC)cc12
6 | > 500 | – | – | inactive | – | – | – | CCOC(=O)c1c(C)oc2cc(OC)c(OCc3oc4cc(OC)c(OCc5oc6cc(OC)c(OS(=O)(=O)O)cc6c5C(=O)OCCOC)cc4c3C(=O)OCC)cc12
7 | – | – | – | – | – | 2.7 | – | O=C(O)C1=C[C@H](O)[C@@H](OS(=O)(=O)O)[C@H](O[C@H]2[C@H](O)[C@@H](NS(=O)(=O)O)[C@@H](O[C@H]3[C@H](O)[C@@H](OS(=O)(=O)O)[C@H](O[C@H]4[C@H](O)[C@@H](NS(=O)(=O)O)[C@@H](O[C@H]5[C@H](O)[C@@H](OS(=O)(=O)O)[C@H](O[C@H]6[C@H](O)[C@@H](NS(=O)(=O)O)[C@@H](O[C@H]7[C@H](O)[C@@H](OS(=O)(=O)O)[C@H](O[C@H]8[C@H](O)[C@@H](NS(=O)(=O)O)[C@@H](O)O[C@@H]8COS(=O)(=O)O)O[C@H]7COS(=O)(=O)O)O[C@@H]6COS(=O)(=O)O)O[C@H]5COS(=O)(=O)O)O[C@@H]4COS(=O)(=O)O)O[C@H]3COS(=O)(=O)O)O[C@@H]2COS(=O)(=O)O)O1
8 | 5.8 | 5.89 | 43 | inactive | – | – | – | CCOC(=O)c1c(C)oc2cc(OC)c(OCc3oc4cc(OC)c(OCc5oc6cc(OCC)c(OS(=O)(=O)O)cc6c5C(=O)OCC)cc4c3C(=O)OCC)cc12
9 | 66 | 66.1 | 49 | inactive | – | – | – | CCOC(=O)c1c(COc2cc3c(C(=O)O)c(C)oc3cc2OC)oc2cc(OC)c(OCc3oc4cc(OC)c(OS(=O)(=O)O)cc4c3C(=O)OCC)cc12
10 | – | – | – | inactive | – | – | – | CCOC(=O)c1c(C)oc2cc(OC)c(OCc3oc4cc(OC)c(OCc5oc6cc(OC)c(OCc7oc8cc(OC)c(OS(=O)(=O)C(C)(C)C)cc8c7C(=O)OCC)cc6c5C(=O)OCC)cc4c3C(=O)OCC)cc12
11 | 154 | 155 | 91 | – | – | – | – | CCOC(=O)c1c(C)oc2cc(OC)c(OCc3oc4cc(OC)c(OCc5oc6cc(OS(=O)(=O)O)c(OC)cc6c5C(=O)OCC)cc4c3C(=O)OCC)cc12
12 | > 500 | – | – | inactive | – | – | – | CCOC(=O)c1c(COc2cc3c(C(=O)OCC)c(COc4cc5c(C(=O)O)c(C)oc5cc4OC)oc3cc2OC)oc2cc(OC)c(O)cc12
13 | 165 | 166 | 94 | inactive | – | – | – | CCOC(=O)c1c(C)oc2cc(OC)c(OCc3oc4cc(OC)c(OCc5oc6cc(OC)c(OS(=O)(=O)O)cc6c5C(=O)OC(C)(C)C)cc4c3C(=O)OCC)cc12
14 | – | – | – | – | – | – | 0.6 | CC(C)C[C@H](NC(=O)[C@H](CC(=O)O)NC(=O)[C@H](CC(=O)O)NC(=O)[C@H](CCC(=O)O)NC(=O)[C@@H]1CCCN1C(=O)[C@H](Cc1ccc(OP(=O)(O)O)cc1)NC(=O)[C@H](CC(C)C)NC(=O)[C@H](CO)NC(=O)[C@H](CC(=O)O)NC(=O)[C@H](Cc1ccc(OP(=O)(O)O)cc1)NC(=O)[C@H](CCC(=O)O)NC(=O)[C@@H](NC(=O)[C@H](CCC(=O)O)NC(=O)[C@H](C)NC(=O)[C@@H]1CCCN1C(=O)[C@H](Cc1cnc[nH]1)NC(=O)[C@H](CCC(=O)O)NC(=O)[C@@H]1CCCN1C(=O)[C@H](CCCNC(=N)N)NC(=O)[C@@H](N)C(C)C)[C@@H](C)O)C(=O)O (H-VRPEHPAETE[pY]DSL[pY]PEDDL-OH)
